Data reported in ChEMBL document CHEMBL5096224, “First-in-Class Dual Mechanism Ferroptosis-HDAC Inhibitor Hybrids” (J Med Chem, 2022).
Activity calls are given as the source filed them. The rule behind the calls is not given here.

What was measured:
NCI-H322M = assay: Cytotoxicity against human NCI-H322M cells assessed as cell growth inhibition incubated for 24 hrs by MTT assay; format: functional, cell-based
Method in brief: (§1)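 Run within the NCI-60 DTP screen: a single-dose test at 10 μM across about sixty human tumour lines, read as Growth % and mean inhibition. Selected compounds then went to a five-dose assay to derive GI50. Both were single experiments without replicates.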

Histone deacetylase 3 = Histone deacetylase 3 (Homo sapiens, UniProt O15379); assay: Inhibition of full length C-terminal his6/FLAG-tagged human recombinant HDAC3 ([…]) expressed in Sf9 insect cells
NCI-H522 [1] = assay: Cytotoxicity against human NCI-H522 cells assessed as cell growth inhibition incubated for 24 hrs by MTT assay; format: functional, cell-based
NCI-H522 [2] = assay: Cytotoxicity against human NCI-H522 cells assessed as reduction in cell survival at 1 to 5 uM incubated for 3 days in presence of ferroptosis inhibitor, liproxstatin-1 by methylene blue staining based analysis; format: functional; details: dose 1-5 µM, time 3.0 day
K562 = assay: Cytotoxicity against human K562 cells assessed as cell growth inhibition incubated for 24 hrs by MTT assay; format: functional, cell-based
SF-539 = assay: Cytotoxicity against human SF-539 cells assessed as cell growth inhibition incubated for 24 hrs by MTT assay; details: SF-539, 24 h
SR = assay: Cytotoxicity against human SR cells assessed as cell growth inhibition incubated for 24 hrs by MTT assay; format: functional, cell-based
NCI-H522 [3] = assay: Induction of ferroptosis in human NCI-H522 cells assessed as viability at 5 uM incubated at 0.2 to 10.2 hrs by microscopic analysis; format: functional, cell-based; details: time 0.2-10.2 hrs
Method in brief: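 Time-lapse imaging used NCI-H522 cells adhered overnight and equilibrated to 10% CO2, held in sealed flasks on a 37 °C stage. Frames were taken every 12 min, 300 in total, with a ×40 objective. For Kaplan–Meier curves, at least 100 cells were scored, with death counted per 1 h or 0.2 h interval.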

HOP-62 = assay: Cytotoxicity against human HOP-62 cells assessed as cell growth inhibition incubated for 24 hrs by MTT assay; format: functional, cell-based
RPMI-8226 = assay: Cytotoxicity against human RPMI-8226 cells assessed as cell growth inhibition incubated for 24 hrs by MTT assay; details: RPMI-8226, 24 h
Histone deacetylase 8 = target: T1, Histone deacetylase 8 (Homo sapiens, UniProt Q9BY41); assay: Inhibition of full length C-terminal his-tagged human recombinant HDAC8 expressed in Sf9 insect cells
T1 sequence (Q9BY41 whole entry): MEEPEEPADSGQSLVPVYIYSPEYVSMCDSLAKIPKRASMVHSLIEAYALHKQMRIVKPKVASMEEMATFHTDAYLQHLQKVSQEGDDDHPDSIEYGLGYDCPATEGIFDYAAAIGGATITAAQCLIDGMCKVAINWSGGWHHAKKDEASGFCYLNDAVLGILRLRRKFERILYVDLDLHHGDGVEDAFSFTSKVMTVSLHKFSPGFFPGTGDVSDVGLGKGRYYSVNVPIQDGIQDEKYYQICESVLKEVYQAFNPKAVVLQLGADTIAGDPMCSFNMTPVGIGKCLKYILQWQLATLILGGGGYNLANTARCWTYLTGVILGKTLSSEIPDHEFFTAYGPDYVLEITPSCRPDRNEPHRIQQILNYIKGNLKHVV

Histone deacetylase 2 = Histone deacetylase 2 (Homo sapiens, UniProt Q92769)
MOLT-4 = assay: Cytotoxicity against human MOLT-4 cells assessed as cell growth inhibition incubated for 24 hrs by MTT assay; format: functional, cell-based
A549 = assay: Cytotoxicity against human A549 cells assessed as cell growth inhibition incubated for 24 hrs by MTT assay; format: functional, cell-based
[4] = Cytotoxicity against human WI-38 cells assessed as reduction in cell survival incubated for 30 mins by methylene blue staining based analysis
NCI-H460 = assay: Cytotoxicity against human NCI-H460 cells assessed as cell growth inhibition incubated for 24 hrs by MTT assay; format: functional, cell-based
NCI-H522 [5] = assay: Induction of ferroptosis in human NCI-H522 cells assessed as induction of lipid peroxidase accumulation at 10 uM incubated for 6 hrs by C11-BODIPY-581/591 staining based flow cytometry analysis; format: functional, cell-based
Method in brief: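 NCI-H522 cells were plated overnight to about 70% density and treated at 10 μM. C11-BODIPY 581/591 (1 μM) was added at the time of treatment. After 6 h, cells were trypsinized, washed, resuspended in PBS with 2% FBS and analysed by flow cytometry, 20 × 10³ cells per sample.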

NCI-H522 [6] = assay: Induction of cell cycle arrest in human NCI-H522 cells assessed as accumulation at G1 phase 5 uM incubated for 24 to 72 hrs by PI staining based flow cytometric analysis; format: functional; details: time lower […], time upper […]
NCI-H226 = assay: Cytotoxicity against human NCI-H226 cells assessed as cell growth inhibition incubated for 24 hrs by MTT assay; format: functional, cell-based
EKVX = assay: Cytotoxicity against human EKVX cells assessed as cell growth inhibition incubated for 24 hrs by MTT assay; format: functional, cell-based; method in brief: as §1
Histone deacetylase 1 = Histone deacetylase 1 (Homo sapiens, UniProt Q13547); assay: Inhibition of full length his6/FLAG-tagged human recombinant HDAC1(1 to 482 residues) expressed in Sf9 insect cells
NCI-H23 = assay: Cytotoxicity against human NCI-H23 cells assessed as cell growth inhibition at 10 uM incubated for 24 hrs by MTT assay; details: NCI-H23, 24 h
[7] = Neurotoxicity in human SH-SY5Y cells assessed as decrease in cell viability at 2.32 uM incubated for 3 days; format: toxicity, cell-based; details: 72 h, time 3 day
Method in brief: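 SH-SY5Y cells were grown on poly-D-lysine in DMEM/F12 with 10% FBS and seeded at 15,000/well 36 h before dosing, with DMSO as vehicle. Viability was read by MTT: 2 h at 37 °C, then solubilization for 1 h and absorbance at 570. Data are triplicates from three separate experiments.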

NCI-H522 [8] = assay: Induction of cell cycle arrest in human NCI-H522 cells assessed as accumulation at G2/M phase 5 uM incubated for 24 to 72 hrs by PI staining based flow cytometric analysis; format: functional; details: time lower […], time upper […]
HL-60 = assay: Cytotoxicity against human HL-60 cells assessed as cell growth inhibition incubated for 24 hrs by MTT assay; format: functional, cell-based
[9] = tested on: Panel NCI-60 (60 carcinoma cell lines); assay: Cytotoxicity against human NCI-60 cells assessed as cell growth inhibition incubated for 24 hrs by MTT assay; format: functional, cell-based; method in brief: as §1
HOP-92 = assay: Cytotoxicity against human HOP-92 cells assessed as cell growth inhibition incubated for 24 hrs by MTT assay; format: functional, cell-based; method in brief: as §1

Chain of Histone deacetylase 3 (O15379 whole entry): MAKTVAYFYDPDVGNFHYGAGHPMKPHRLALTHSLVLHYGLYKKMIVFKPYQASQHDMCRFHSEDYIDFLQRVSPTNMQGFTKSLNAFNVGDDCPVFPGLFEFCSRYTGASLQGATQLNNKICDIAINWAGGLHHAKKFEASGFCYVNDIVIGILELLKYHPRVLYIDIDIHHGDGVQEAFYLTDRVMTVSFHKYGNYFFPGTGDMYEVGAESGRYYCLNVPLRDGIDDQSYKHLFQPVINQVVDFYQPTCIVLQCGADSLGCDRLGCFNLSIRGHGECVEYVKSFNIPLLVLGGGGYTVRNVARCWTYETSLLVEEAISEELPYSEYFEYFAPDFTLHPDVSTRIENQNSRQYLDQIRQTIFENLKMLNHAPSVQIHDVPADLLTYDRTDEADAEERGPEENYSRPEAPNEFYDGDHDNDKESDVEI
Chain of Histone deacetylase 2 (Q92769 whole entry): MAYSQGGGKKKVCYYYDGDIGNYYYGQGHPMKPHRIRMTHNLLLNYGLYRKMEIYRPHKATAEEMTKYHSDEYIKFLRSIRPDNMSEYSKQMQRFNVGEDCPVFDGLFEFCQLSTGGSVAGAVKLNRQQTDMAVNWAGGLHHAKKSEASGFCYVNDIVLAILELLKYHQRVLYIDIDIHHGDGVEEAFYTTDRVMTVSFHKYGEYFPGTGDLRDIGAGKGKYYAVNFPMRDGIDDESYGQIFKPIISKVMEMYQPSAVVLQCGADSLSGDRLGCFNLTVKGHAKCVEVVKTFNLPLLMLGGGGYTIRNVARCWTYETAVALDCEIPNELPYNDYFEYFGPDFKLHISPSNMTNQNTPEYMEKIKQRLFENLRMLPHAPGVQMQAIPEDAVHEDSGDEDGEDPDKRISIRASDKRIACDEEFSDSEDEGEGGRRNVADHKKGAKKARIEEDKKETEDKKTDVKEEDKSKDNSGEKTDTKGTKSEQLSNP
Chain of Histone deacetylase 1 (Q13547 whole entry, the tested form may be a part): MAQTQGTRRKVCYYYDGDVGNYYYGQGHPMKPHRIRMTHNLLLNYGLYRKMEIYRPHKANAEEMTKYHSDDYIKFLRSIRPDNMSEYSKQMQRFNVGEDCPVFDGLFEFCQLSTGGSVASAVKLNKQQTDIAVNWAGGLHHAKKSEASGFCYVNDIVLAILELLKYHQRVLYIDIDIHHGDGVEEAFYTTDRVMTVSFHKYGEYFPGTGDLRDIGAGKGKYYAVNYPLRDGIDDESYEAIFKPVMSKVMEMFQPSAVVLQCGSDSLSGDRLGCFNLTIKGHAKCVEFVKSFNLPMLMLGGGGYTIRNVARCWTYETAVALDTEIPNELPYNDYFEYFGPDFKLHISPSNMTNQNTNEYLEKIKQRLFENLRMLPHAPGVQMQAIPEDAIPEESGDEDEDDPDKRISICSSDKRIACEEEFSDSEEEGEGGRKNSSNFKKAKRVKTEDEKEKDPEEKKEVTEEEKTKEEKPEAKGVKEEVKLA

C#Cc1nc(C(=O)NCCCCCCC(=O)NO)cs1
Activity (NCI-H322M): Active | IC50 (Histone deacetylase 3): 50 nM | Activity (NCI-H522 [1]): Active | Activity (NCI-H522 [2]): Active | Activity (K562): Active | GI50 (SF-539): 1000 nM | Activity (SR): Active | Activity (NCI-H522 [3]): Active | Activity (HOP-62): Active | GI50 (RPMI-8226): 350 nM | IC50 (Histone deacetylase 8): 320 nM | IC50 (Histone deacetylase 2): 93 nM | Activity (MOLT-4): Active | Activity (A549): Active | IC50 at 30 min [4]: 8370 nM | Activity (NCI-H460): Active | Activity (NCI-H522 [5]): Active | Activity (NCI-H522 [6]): Active | Activity (NCI-H226): Active | Activity (EKVX): Active | IC50 (Histone deacetylase 1): 67 nM | GI50 (NCI-H23): 780 nM | Activity [7]: Non-Toxic | Activity (NCI-H522 [8]): Active | Activity (HL-60): Active | Activity [9]: Active | Activity (HOP-92): Active
